Data set [1] concerns myosin-X MyTH4–FERM cassette. Put plainly: Pull-down with GST-fused integrin β5 cytoplasmic tail. The data set is classed as binding, human. As to conditions: GST-fused integrin β5 (743–799), Myo-X 10 μM. In a few lines: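 MyTH4–FERM cassette (10 μM) was pulled down on glutathione-Sepharose at 4°C by GST-fused human integrin β5 cytoplasmic tail (743–799), with DCC P3 peptide at 0, 10, 50 or 100 μM. Eluates were run on SDS–PAGE. Bound cassette was expressed relative to the no-DCC sample, from three independent measurements.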

Data set [2] relates to myosin-X MyTH4–FERM cassette / microtubules. Put plainly: Competition microtubule co-sedimentation of MyTH4–FERM cassette. It is filed as binding, human. As to conditions: Myo-X 4 μM; integrin β5 peptide 0, 4, 20 and 40 μM; three independent measurements.
The nature of data set [3]: Analytical ultracentrifugation. It is filed as physicochemical. As to conditions: AUC, mono-modal peak. In a few lines:
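Sedimentation velocity at 20°C and 25 000 r.p.m. Purified protein was in 20 mM Tris (pH 8.5), 150 mM NaCl and 5 mM DTT, at 1 mg/ml (14 μM). Sedimentation data were fitted to obtain the species distribution.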

The test system of data set [4] is microtubules. Conditions: ref Weber et al, 2004; cited from earlier work.
In data set [5] the test system is DCC. As to conditions: yeast two-hybrid; ref Zhu et al, 2007; cited from earlier work.
In data set [6] the test system is myosin-X MyTH4–FERM cassette. The experiment in a line: Pull-down with GST-fused C-terminal tail peptides of α- and β-tubulins. The data set is classed as binding, human. Conditions: SDS–PAGE. In a few lines:
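Purified MyTH4–FERM cassette was mixed with GST-fused α1A-tubulin (399–451) or β2B-tubulin (390–445) tail peptide in 20 mM Tris–HCl pH 8.0, 50 mM NaCl, 1 mM DTT at 4°C for 30 min. Glutathione-Sepharose was then added for 10 min at 4°C, with five washes. Elution used 20 mM glutathione in 50 mM Tris–HCl pH 8.0 with 150 mM NaCl, then SDS–PAGE.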

Data set [7] relates to C-terminal acidic tail peptide of β2B-tubulin. Put plainly: Pull-down of wild-type and mutated MyTH4–FERM cassettes with GST-tubulin tail. The data set is classed as binding. As to conditions: SDS–PAGE. In a few lines:
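Human myosin-X MyTH4–FERM cassette (wild type or site-directed mutants) was expressed in E. coli BL21Star(DE3) at 20°C with 0.1 mM IPTG. It was Ni-NTA purified, then His-tag cleaved with HRV3C, then run over cation exchange and gel filtration. GST bait was human DCC 1390–1447 or β2B-tubulin 390–445. Cassette and bait were mixed with glutathione-Sepharose at 4°C, washed, and eluates resolved by SDS–PAGE.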

In data set [8] the test system is myosin-X MyTH4–FERM cassette. Put plainly: Gel filtration and AUC of cassette–DCC P3 complex. The data set is classed as binding, human. Conditions: through the MyTH4–FERM cassette.

This is an account of results in PMC3155308 (The EMBO Journal, 2011).

“Also recorded” adds a separate entry of the source. Where no end group is shown, it is not given here.

Consider “integrin β5 cytoplasmic peptide: integrin β5 cytoplasmic tail (residues 743–799) ({GST}-KLLVTIHDRREFAKFQSERSRARYEMASNPLYRKPISTHTVDFTFNKFNKSYNGTVD; not fully specified)”, for which the “binding of integrin β5 cytoplasmic peptide” value in data set [1] was “showed binding”. Moreover, the “interference with microtubule binding by integrin β5” value in data set [2] is given as “interfere with microtubule binding”.

B1: MyTH4–FERM cassette (protein)
chain: TRWSSAIQNVTDTKAPIDTPTQQLIQDIKENCLNSDVVEQIYKRNPILRYTHHPLHSPLLPLPYGDINLNLLKDKGYTTLQDEAIKIFNSLQQLESMSDPIPIIQGILQTGHDLRPLRDELYCQLIKQTNKVPHPGSVGNLYSWQILTCLSCTFLPSRGILKYLKFHLKRIREQFPGSEMEKYALFTYESLKKTKCREFVPSRDEIEALIHRQEMTSTVYCHGGGSCKITINSHTTAGEVVEKLIRGLAMEDSRNMFALFEYNGHVDKAIESRTVVADVLAKFEKLAATSEVGDLPWKFYFKLYCFLDTDNVPKDSVEFAFMFEQAHEAVIHGHHPAPEENLQVLAALRLQYLQGDYTLHAAIPPLEEVYSLQRLKARISQSTKTFSFRTGSVVRQKVEEEQMLDMWIKEEVSSARASIIDKWRKFQGMNQEQAMAKYMALIKEWPGYGSTLFDVECKEGGFPQELWLGVSADAVSVYKRGEGRPLEVFQYEHILSFGAPLANTYKIVVDERELLFETSEVVDVAKLMKAYISMIVKKRYSTTRSASSQGSSR
modifications: left off: His6, N-terminal, cleaved
On to B1, for which, in data set [3], the “association state in solution” value is “monomer”. In data set [4], the microtubule association result is listed as “sufficient to confer microtubule association”. In addition, in data set [5], the “DCC binding in two-hybrid assay” value is “sufficient for DCC and neogenin binding; also recorded: full DCC-binding affinity”. In addition, the “binding to α- and β-tubulin acidic tails” value in data set [6] was “binds both α- and β-tubulin acidic tails”. The “binding to β2B-tubulin C-terminal tail peptide” value in data set [7] is given as “shows binding”. The “cargo-mediated dimerization of myosin-X” value in data set [8] was “no cargo-mediated dimerization was observed”.
